ChEMBL document CHEMBL4513216, “Probing the Open Global Health Chemical Diversity Library for Multistage-Active Starting Points for Next-Generation Antimalarials” (ACS Infect Dis, 2020)

Assay: Toxicity liver stage against HepG2, at 10uM
Assay type: cell-based
Parameters: test concentration 10 uM, cell line HepG2-A16-CD81EGFP
Details: human, HepG2-A16-CD81EGFP cells; read-out: INHIBITION
How it was run: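 Uninfected HepG2-A16-CD81EGFP cells, 3 × 10^3 per well, 1536-well, plated on prespotted compound at 10 μM final, parasite-free screening media added to match infected plates; puromycin 10 μM positive, DMSO 0.5% negative; run in parallel with 48 h PbLuc assay at 37 °C, 5% CO2; viability by CellTiter-Glo luminescence, normalized to controls.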

| SMILES | cytotoxicity at 10 µM |
| --- | --- |
| COc1ccc(Cl)c(-c2noc3ncn(CCC(=O)O)c(=O)c23)c1 | 7.25% |
| Cc1nnc(SCc2cc(=O)n3c4c(sc3n2)CCCC4)[nH]1 | -9.67% |
| CCS(=O)(=O)Nc1ccc2c(c1)OCC(C)(C)C(=O)N2C | -17.2% |
| Cc1noc(C)c1CN1CCCC2(CCN(C(=O)N3CCOCC3)C2)C1 (stereo unspecified) | 3.35% |
| O=C(C1CCCO1)N1CCCn2c(nnc2Cn2cccc2)C1 (stereo unspecified) | 16.4% |
| Cc1nnc([C@H]2C[C@H]3OCC[C@H]3N(S(=O)(=O)C3CC3)C2)o1 | -4.11% |
| CCc1ccc(NC(=O)c2n[nH]c(-n3cnnc3)n2)cc1 | 4.68% |
| c1ccc(-c2nn3c(CN4CCOCC4)nnc3s2)nc1 | 9.9% |
| CC(=O)N1CCC1c1nc(-c2ccc(C)s2)no1 (stereo unspecified) | -1.78% |
| CC(=O)N1CCC2(CC1)CC(NS(C)(=O)=O)c1ccccc1O2 (stereo unspecified) | 5.53% |
| Cc1nc(C)c(CNC(=O)NC2CC(C)(C)OC2(C)C)s1 (stereo unspecified) | -0.864% |
| CSc1ccc(C(=O)N(c2ccc(F)cn2)C2CCOCC2)o1 | -10.7% |
| Cc1cccc(C)c1CN1C(=O)CC2(CCSC2)C1=O (stereo unspecified) | 14.9% |
| CCOc1c(Cl)cccc1NS(=O)(=O)c1cc(C)c(C(=O)O)s1 | 2.13% |
| CCOCCCC(=O)Nc1c(-c2ccc(F)cc2)ncn1C | -9.19% |
| CN(C)C(CNC(=O)N(Cc1ccco1)C1CC1)c1cccs1 (stereo unspecified) | 3.06% |
| COc1ccc(C2(NC(=O)C3CC(=O)N(C)C3)CCCC2)cc1 (stereo unspecified) | 14.7% |
| Cn1cc(CNc2ccc(CCO)cc2)c(-c2ccncc2)n1 | 5.82% |
| COCC(=O)Nc1cc(Br)cnc1OCC(F)(F)F | -5.6% |
| CCN(C)CC1CCN(c2ncc(Br)cn2)C1 (stereo unspecified) | -2.55% |
| CC(NCCCN1CCCN(C)CC1)C(C)(C)C (stereo unspecified) | 29.9% |
| Cc1cc(F)cc(S(=O)(=O)Nc2ccn(CCCC#N)n2)c1 | 18% |
| CCn1c(CN2CCOC(Cn3cccn3)C2)nc2c(F)cccc21 (stereo unspecified) | -3.43% |

| SMILES | cytotoxicity at 10 µM |
| --- | --- |
| CCc1noc(CN(C)CCC(=O)Nc2ccccc2C#N)n1 | 9.69% |
| COc1ccc(S(=O)(=O)Cc2cc(C)on2)cc1 | 7.55% |
| NC(=O)C1CCCN1Cc1ccccc1NC(=O)Cc1cccs1 (stereo unspecified) | 7.31% |
| CC(C)C(C)NC(=O)CCN1C(=O)CCc2cc(F)ccc21 (stereo unspecified) | 8.91% |
| COc1ccccc1CN(Cc1nc2c(cnn2C)c(=O)[nH]1)C1CC1 | 15% |
| CC(C)(O)CNc1ccc(C#N)c(C(F)(F)F)c1 | 1.23% |
| COCC1CCN(C(=O)c2cn(Cc3cccc(C(F)(F)F)c3)nn2)C1 (stereo unspecified) | -0.695% |
| c1cnn(CCC2CCCCN2Cc2cnc(C3CCCCC3)nc2)c1 (stereo unspecified) | 0.106% |
| FC(F)(F)C1CN(Cc2cnc3c(-c4ccccc4)cnn3c2)CCO1 (stereo unspecified) | -2.34% |
| CC(C)c1nccn1Cc1cc(C(=O)NCC(C)n2ccnc2)n[nH]1 (stereo unspecified) | -0.419% |
| N#Cc1ccc(Oc2cc(F)c(CN3CCCC3)c(F)c2)nc1 | -8.74% |
| CNc1ncccc1C(=O)N1CCN(C)C2(CCN(C)CC2)C1 | 7.16% |
| CCSCCn1c(=O)n(Cc2ccc(F)cc2)c2ncc(C(=O)O)cc21 | -2.54% |
| CN(C)C(=O)c1ccc(N2CCC3(CCC(=O)N(CCO)C3)CC2)nc1 | 3.8% |
| CC(C)C(=O)N1CCC(c2nc3c([nH]2)CCCNC3=O)CC1 | 1.74% |
| CCCC1(CO)CCCN(c2ncnc3c2c(C)nn3C)C1 (stereo unspecified) | 2.72% |
| Cc1cccc(-c2nccn2C2CC(=O)N(C(C)C)C2)n1 (stereo unspecified) | 5.62% |
| OC1(CNCc2noc(Cc3ccccc3)n2)CCCNC1 (stereo unspecified) | 5.19% |
| O=C(NCc1ccc(Cl)cc1)N1CCN(CC(O)C2CC2)CC1 (stereo unspecified) | 8.66% |
| Cc1ccsc1CN1CCC2(CC1)CC(OCc1cccnc1)CO2 (stereo unspecified) | 3.45% |
| OCCN1CC2(CCN(CC3CC3)CC2)c2ccccc21 | 6.4% |
| O=S(=O)(NC1CCC12CCN(CC1CC1)CC2)c1ccccc1 (stereo unspecified) | -7.82% |
| O=c1occ(CN2CCCCCC2)c(O)c1CN1CCCCCC1 | -8.1% |
